The source made the active and inactive calls. The calls are words filed in the database; no cut-off is given here.
Tests used:
[1] = target: T1, Phospholipase A and acyltransferase 4 (Homo sapiens, UniProt Q9UL19); test: Inhibition of full-length C-terminal FLAG-tagged human PLAAT4 expressed in HEK293T cell lysate preincubated for 30 mins followed by MB064 addition and measured after 20 mins by SDS-PAGE based ABPP analysis; assay type: cell-free, HEK-293T
T1 sequence (Q9UL19 whole entry): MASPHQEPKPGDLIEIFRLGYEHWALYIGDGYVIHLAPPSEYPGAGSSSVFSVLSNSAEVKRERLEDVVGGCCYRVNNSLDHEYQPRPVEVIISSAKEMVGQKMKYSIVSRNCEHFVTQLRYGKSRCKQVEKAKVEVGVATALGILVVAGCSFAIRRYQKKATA
Method in brief: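 Dose–response competitive ABPP on cytosol only, from HEK293T overexpressing FLAG-tagged PLAAT. Inhibitor 30 min rt, then MB064 20 min rt. PLAAT2 0.25 μg/μL with 250 nM probe; PLAAT3 0.5 μg/μL with 250 nM; PLAAT4 and PLAAT5 1 μg/μL with 500 nM. Fluorescence normalized to Coomassie. IC50 from curves, reported as pIC50 ± SEM, n = 3.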

[2] = target: Cannabinoid receptor 1 (Homo sapiens) (UniProt P21554); test: Displacement of [3H]CP55940 from human CB1 receptor expressed in CHOK1 cell membranes at 10 uM by liquid scintillation spectrometry analysis; conditions: CHO-K1
Sequence of Cannabinoid receptor 1 (Homo sapiens) (P21554 whole entry): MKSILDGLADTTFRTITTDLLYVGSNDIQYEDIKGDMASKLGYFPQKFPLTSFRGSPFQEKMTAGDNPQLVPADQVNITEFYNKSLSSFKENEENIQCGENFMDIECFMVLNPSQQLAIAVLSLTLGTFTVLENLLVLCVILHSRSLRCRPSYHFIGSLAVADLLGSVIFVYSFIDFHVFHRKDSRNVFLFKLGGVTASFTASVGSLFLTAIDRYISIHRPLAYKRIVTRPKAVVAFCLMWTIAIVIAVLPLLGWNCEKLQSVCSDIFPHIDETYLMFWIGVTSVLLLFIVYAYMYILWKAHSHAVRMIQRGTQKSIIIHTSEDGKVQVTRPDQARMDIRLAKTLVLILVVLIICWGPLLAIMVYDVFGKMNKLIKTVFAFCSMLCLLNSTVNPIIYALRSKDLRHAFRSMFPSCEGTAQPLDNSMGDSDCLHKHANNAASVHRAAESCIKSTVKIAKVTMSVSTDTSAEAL
Method in brief: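 [3H]CP55940 displacement at human CB1 or CB2 receptors, single test concentration 10 μM. Result expressed as % radioligand displacement ± SD (N = 2, n = 2).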

[3] = target: Cytosolic phospholipase A2 epsilon (Homo sapiens) (UniProt Q3MJ16); test: Inhibition of full length human PLA2G4E assessed as enzyme remaining activity at 10 uM using FP-TAMRA as substrate preincubated for 30 mins followed by substrate addition and measured after 5 mins by SDS-PAGE based ABPP analysis relative to control
Sequence of Cytosolic phospholipase A2 epsilon (Homo sapiens) (Q3MJ16 whole entry): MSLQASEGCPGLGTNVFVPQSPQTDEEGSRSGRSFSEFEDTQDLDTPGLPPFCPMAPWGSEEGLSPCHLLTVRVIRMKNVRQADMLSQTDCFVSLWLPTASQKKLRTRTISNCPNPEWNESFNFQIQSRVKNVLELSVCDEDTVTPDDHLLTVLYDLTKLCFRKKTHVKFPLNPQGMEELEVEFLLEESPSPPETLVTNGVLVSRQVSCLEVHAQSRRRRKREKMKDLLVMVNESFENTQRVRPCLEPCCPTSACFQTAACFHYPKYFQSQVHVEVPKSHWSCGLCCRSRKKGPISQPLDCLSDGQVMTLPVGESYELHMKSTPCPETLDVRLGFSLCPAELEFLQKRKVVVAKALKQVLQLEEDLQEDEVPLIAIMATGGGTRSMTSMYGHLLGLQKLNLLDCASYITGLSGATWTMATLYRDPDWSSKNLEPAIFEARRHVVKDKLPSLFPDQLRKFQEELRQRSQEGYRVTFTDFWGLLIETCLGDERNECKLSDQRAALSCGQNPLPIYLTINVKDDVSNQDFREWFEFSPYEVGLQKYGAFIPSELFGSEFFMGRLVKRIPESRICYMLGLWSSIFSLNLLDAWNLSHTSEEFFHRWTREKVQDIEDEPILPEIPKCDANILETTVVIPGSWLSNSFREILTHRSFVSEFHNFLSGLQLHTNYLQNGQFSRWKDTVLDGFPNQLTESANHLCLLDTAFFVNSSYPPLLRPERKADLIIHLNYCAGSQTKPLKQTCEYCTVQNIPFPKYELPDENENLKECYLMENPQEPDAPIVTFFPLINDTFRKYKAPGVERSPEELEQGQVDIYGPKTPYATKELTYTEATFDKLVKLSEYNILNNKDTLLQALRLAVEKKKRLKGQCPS
Method in brief: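 hPLA2G4E-overexpressing membrane lysate (1 μg/μL) preincubated with 10 μM inhibitor for 30 min at rt. FP-TAMRA 50 nM added for 5 min at rt. Resolved on 8% SDS-PAGE, fluorescence normalized to Coomassie. Reported as % remaining activity ± SD, n = 3.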

[4] = target: T2, Phospholipase A and acyltransferase 5 (Homo sapiens) (UniProt Q96KN8); test: Inhibition of full-length C-terminal FLAG-tagged human PLAAT5 expressed in human U2OS cells assessed as reduction in absolute N-palmitoleoylethanolamine level at 10 uM incubated for 4 hrs by LC-MS/MS analysis; assay type: cell-based
T2 sequence (whole entry): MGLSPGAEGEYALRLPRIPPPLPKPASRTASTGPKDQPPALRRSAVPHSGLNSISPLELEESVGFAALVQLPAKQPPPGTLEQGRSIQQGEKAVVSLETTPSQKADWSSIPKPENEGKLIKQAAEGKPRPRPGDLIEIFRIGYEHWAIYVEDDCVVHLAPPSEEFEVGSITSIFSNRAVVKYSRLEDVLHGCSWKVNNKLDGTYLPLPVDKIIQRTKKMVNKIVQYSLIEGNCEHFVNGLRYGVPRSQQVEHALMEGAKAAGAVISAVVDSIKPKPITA
Method in brief: (§1)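 U2OS cells transfected with PLAAT2, PLAAT5 or empty vector (PEI, 1:5 plasmid/PEI). At 24 h, switched to serum-free medium with 10 μM compound (0.1% DMSO) or DMSO for 4 h at 37 °C. Pellets extracted with MTBE against deuterated internal standards. NAEs, 2-AG and free fatty acids quantified by LC–MS/MS, normalized to live cell count. Four biological replicates; one-way ANOVA.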

[5] = target: T3, Phospholipase A and acyltransferase 2 (Homo sapiens) (UniProt Q9NWW9); test: Inhibition of full-length C-terminal FLAG-tagged human PLAAT2 expressed in human U2OS cells assessed as reduction in absolute N-oleoylethanolamine level at 10 uM incubated for 4 hrs by LC-MS/MS analysis; assay type: cell-based; method in brief: as §1
T3 sequence (whole entry): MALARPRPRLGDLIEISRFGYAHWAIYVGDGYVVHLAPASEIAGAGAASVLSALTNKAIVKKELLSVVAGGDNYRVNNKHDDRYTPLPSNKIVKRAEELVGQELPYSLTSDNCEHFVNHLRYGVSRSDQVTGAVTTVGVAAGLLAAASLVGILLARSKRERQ

[6] = target: T3, Phospholipase A and acyltransferase 2 (Homo sapiens); test: Inhibition of full-length C-terminal FLAG-tagged human PLAAT2 expressed in human U2OS cells assessed as reduction in absolute N-linoleoylethanolamine level at 10 uM incubated for 4 hrs by LC-MS/MS analysis; assay type: cell-based; method in brief: as §1
[7] = target: T3, Phospholipase A and acyltransferase 2 (Homo sapiens); test: Inhibition of full-length C-terminal FLAG-tagged human PLAAT2 expressed in human U2OS cells assessed as reduction in absolute N-eicosapentaenoylethanolamine level at 10 uM incubated for 4 hrs by LC-MS/MS analysis; assay type: cell-based; method in brief: as §1
[8] = target: T2, Phospholipase A and acyltransferase 5 (Homo sapiens); test: Inhibition of full-length C-terminal FLAG-tagged human PLAAT5 expressed in human U2OS cells assessed as reduction in absolute N-eicosapentaenoylethanolamine level at 10 uM incubated for 4 hrs by LC-MS/MS analysis; assay type: cell-based; method in brief: as §1
[9] = system: U2OS; test: Downregulation of N-oleoylethanolamine level in human U2OS cells at 10 uM after 4 hrs by LC-MS/MS analysis; assay type: functional, cell-based; method in brief: as §1
[10] = system: U2OS; test: Downregulation of N-linoleoylethanolamine level in human U2OS cells at 10 uM after 4 hrs by LC-MS/MS analysis; assay type: functional, cell-based; method in brief: as §1
[11] = system: U2OS; test: Downregulation of N-eicosapentaenoylethanolamine level in human U2OS cells at 10 uM after 4 hrs by LC-MS/MS analysis; assay type: functional, cell-based; method in brief: as §1
[12] = target: T2, Phospholipase A and acyltransferase 5 (Homo sapiens); test: Inhibition of full-length C-terminal FLAG-tagged human PLAAT5 expressed in human U2OS cells assessed as reduction in N-docosahexaenoylethanolamine level at 10 uM incubated for 4 hrs by LC-MS/MS analysis; assay type: cell-based; method in brief: as §1
[13] = target: T2, Phospholipase A and acyltransferase 5 (Homo sapiens); test: Inhibition of full-length C-terminal FLAG-tagged human PLAAT5 expressed in human U2OS cells assessed as reduction in arachidonic acid level at 10 uM incubated for 4 hrs by LC-MS/MS analysis; assay type: cell-based; method in brief: as §1
[14] = target: T3, Phospholipase A and acyltransferase 2 (Homo sapiens); test: Inhibition of full-length C-terminal FLAG-tagged human PLAAT2 expressed in human U2OS cells assessed as reduction in 2-AG level at 10 uM incubated for 4 hrs by LC-MS/MS analysis; assay type: cell-based; method in brief: as §1
[15] = target: Cytosolic phospholipase A2 gamma (Homo sapiens) (UniProt Q9UP65); test: Inhibition of human PLA2G4C expressed in HEK293T cell lysates at 10 uM preincubated for 30 mins followed by FP-TAMRA addition and measured after 20 mins by SDS-PAGE based competitive ABPP analysis; assay type: cell-free; conditions: HEK-293T
Sequence of Cytosolic phospholipase A2 gamma (Homo sapiens) (Q9UP65 whole entry): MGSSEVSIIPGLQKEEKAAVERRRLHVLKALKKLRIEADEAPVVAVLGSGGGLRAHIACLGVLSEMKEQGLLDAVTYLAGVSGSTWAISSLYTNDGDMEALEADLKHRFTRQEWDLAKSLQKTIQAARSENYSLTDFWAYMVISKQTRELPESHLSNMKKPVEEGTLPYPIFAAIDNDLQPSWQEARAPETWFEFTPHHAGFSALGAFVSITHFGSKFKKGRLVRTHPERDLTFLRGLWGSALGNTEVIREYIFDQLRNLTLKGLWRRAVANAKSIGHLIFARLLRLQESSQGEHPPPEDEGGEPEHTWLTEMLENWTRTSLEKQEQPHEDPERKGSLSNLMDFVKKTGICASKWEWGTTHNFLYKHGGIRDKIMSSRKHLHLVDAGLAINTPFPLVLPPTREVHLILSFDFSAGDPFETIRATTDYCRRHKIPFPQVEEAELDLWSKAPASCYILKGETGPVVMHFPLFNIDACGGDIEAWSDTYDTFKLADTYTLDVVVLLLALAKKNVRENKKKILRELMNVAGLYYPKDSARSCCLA
Method in brief: (§2)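 hPLA2G4B, C or D-overexpressing membrane lysate (1 μg/μL) preincubated with inhibitor for 30 min at rt. FP-TAMRA 500 nM added for 20 min at rt. In-gel fluorescence after SDS-PAGE, normalized to Coomassie.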

[16] = target: Cytosolic phospholipase A2 delta (Homo sapiens) (UniProt Q86XP0); test: Inhibition of human PLA2G4D expressed in HEK293T cell lysates at 10 uM preincubated for 30 mins followed by FP-TAMRA addition and measured after 20 mins by SDS-PAGE based competitive ABPP analysis; assay type: cell-free; conditions: HEK-293T; method in brief: as §2
Sequence of Cytosolic phospholipase A2 delta (Homo sapiens) (Q86XP0 whole entry): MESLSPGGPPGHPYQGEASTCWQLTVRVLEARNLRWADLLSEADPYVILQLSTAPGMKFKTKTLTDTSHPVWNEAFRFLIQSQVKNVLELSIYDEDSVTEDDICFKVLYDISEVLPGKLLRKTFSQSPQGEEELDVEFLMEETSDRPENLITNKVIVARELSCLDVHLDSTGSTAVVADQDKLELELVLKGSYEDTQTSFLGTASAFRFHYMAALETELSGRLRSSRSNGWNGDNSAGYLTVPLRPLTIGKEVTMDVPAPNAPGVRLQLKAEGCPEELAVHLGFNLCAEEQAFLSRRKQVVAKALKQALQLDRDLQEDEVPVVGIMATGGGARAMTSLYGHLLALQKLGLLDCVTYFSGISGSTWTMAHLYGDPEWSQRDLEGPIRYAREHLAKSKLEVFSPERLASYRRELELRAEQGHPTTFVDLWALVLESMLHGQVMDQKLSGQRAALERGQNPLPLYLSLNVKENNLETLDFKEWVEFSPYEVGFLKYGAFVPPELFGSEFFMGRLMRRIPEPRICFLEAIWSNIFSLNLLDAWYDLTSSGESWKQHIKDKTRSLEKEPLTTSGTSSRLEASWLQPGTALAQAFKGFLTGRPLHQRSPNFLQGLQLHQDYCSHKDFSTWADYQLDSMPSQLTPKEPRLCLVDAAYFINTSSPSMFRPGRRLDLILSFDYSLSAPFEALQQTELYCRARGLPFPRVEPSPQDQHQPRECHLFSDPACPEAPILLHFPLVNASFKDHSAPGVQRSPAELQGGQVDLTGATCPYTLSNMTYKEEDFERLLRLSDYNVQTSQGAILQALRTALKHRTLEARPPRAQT

[17] = target: Monoglyceride lipase (Homo sapiens) (UniProt Q99685); test: Inhibition of human MAGL expressed in HEK293 cells assessed as enzyme remaining activity at 10 uM measured by natural substrate-based fluorescence assay relative to control
Sequence of Monoglyceride lipase (Homo sapiens) (Q99685 whole entry): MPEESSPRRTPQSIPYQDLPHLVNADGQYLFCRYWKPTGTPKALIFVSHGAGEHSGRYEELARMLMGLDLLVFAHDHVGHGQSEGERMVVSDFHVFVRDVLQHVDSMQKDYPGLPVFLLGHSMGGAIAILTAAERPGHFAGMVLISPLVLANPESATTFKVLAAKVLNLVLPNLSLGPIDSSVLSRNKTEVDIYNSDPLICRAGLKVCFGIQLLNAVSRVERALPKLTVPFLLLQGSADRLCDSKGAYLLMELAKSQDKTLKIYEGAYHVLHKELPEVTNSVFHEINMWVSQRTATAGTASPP

Compound: O=C(CCCc1ccccc1)C(=O)NCCc1ccc(Oc2ccccc2)cc1
- IC50 [1]: 50.1 nM
- Activity [2]: 49%
- Activity [3]: 95%
- inhibition [4]: Active
- inhibition [5]: Active
- inhibition [6]: Active
- inhibition [7]: Active
- inhibition [8]: Active
- inhibition [9]: inactive
- inhibition [10]: inactive
- inhibition [11]: inactive
- inhibition [12]: inactive
- inhibition [13]: inactive
- inhibition [14]: inactive
- inhibition [15]: inactive
- inhibition [16]: inactive
- Activity [17]: 105%
